How the values were obtained:
BT-549 = test: Growth inhibition of human BT549 cells; format: functional; settings: for CC50: read-out: LC50 (the source's name)
786-0 = test: Growth inhibition of human 786-0 cells; format: functional
T47D = test: Growth inhibition of human T47D cells; format: functional; settings: for CC50: read-out: LC50 (the source's name)
[1] = Growth inhibition of human Hs 578T cells; format: functional; settings: for CC50: read-out: LC50 (the source's name)
MCF7 = test: Growth inhibition of human MCF7 cells; format: functional; settings: for CC50: read-out: LC50 (the source's name)
SF-539 = test: Growth inhibition of human SF539 cells; format: functional; settings: for CC50: read-out: LC50 (the source's name)
Pseudomonas aeruginosa = test: Antimicrobial activity against Pseudomonas aeruginosa assessed per disk; format: functional
[2] = Growth inhibition of human […] cells; format: functional; settings: for CC50: read-out: LC50 (the source's name)
MDA-MB-231 = test: Growth inhibition of human MDA-MB-231 cells; format: functional; settings: for CC50: read-out: LC50 (the source's name)
HOP-92 = test: Growth inhibition of human HOP92 cells; format: functional; settings: for CC50: read-out: LC50 (the source's name)
K562 = test: Growth inhibition of human K562 cells; format: functional
HT-29 = test: Growth inhibition of human HT-29 cells; format: functional
NCI/ADR-RES = test: Growth inhibition of human NCI/ADR-RES cells; format: functional; settings: for CC50: read-out: LC50 (the source's name)
LOX IMVI = test: Growth inhibition of human LOXIMVI cells; format: functional
UO-31 = test: Growth inhibition of human UO31 cells; format: functional; settings: for CC50: read-out: LC50 (the source's name)
[3] = Cytotoxicity against african green monkey BSC1 cells at 40 ug/disk; format: cell-based; settings: chlorocebus aethiops, bsc-1
Summary of the method: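 BSC-1 cells (ATCC CCL 26), a line derived from African green monkey kidney, are the host cells of the combined antiviral/cytotoxicity assay. Cytotoxicity is scored on these cells within that assay.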

KM12 = test: Growth inhibition of human KM12 cells; format: functional; settings: for CC50: read-out: LC50 (the source's name)
A498 = test: Growth inhibition of human A498 cells; format: functional; settings: for CC50: read-out: LC50 (the source's name)
OVCAR-8 = test: Growth inhibition of human OVCAR8 cells; format: functional; settings: for CC50: read-out: LC50 (the source's name)
[4] = tested on: Trichophyton mentagrophytes; test: Antimicrobial activity against Trichophyton mentagrophytes assessed per disk; format: functional
DU-145 = test: Growth inhibition of human DU145 cells; format: functional; settings: for CC50: read-out: LC50 (the source's name)

Question: Which GI50 (BT-549) does the source give for COc1cn2c(cc1=O)C(=O)c1ccnc(CC(C)C)c1-2 [PTEROCELLIN A] here?
Answer: 1.7 µM

Question: What about the TGI (BT-549) of the same compound?
Answer: 4 µM

Question: What about the CC50 (BT-549) of the same compound?
Answer: 9.3 µM

Question: And the GI50 (786-0)?
Answer: 1.3 µM

Question: What about the LC50 (concentration killing 50% of cells) (786-0) of the same compound?
Answer: 24.4 µM

Question: And the TGI (786-0)?
Answer: 4.7 µM

Question: And the GI50 (T47D)?
Answer: 1.8 µM

Question: And the TGI (T47D)?
Answer: 6.5 µM

Question: What about the CC50 (T47D) of the same compound?
Answer: > 100 µM

Question: What about the GI50 [1] of the same compound?
Answer: 6.3 µM

Question: And the TGI [1]?
Answer: > 100 µM

Question: What about the CC50 [1] of the same compound?
Answer: > 100 µM

Question: What about the GI50 (MCF7) of the same compound?
Answer: 1.5 µM

Question: And the TGI (MCF7)?
Answer: 4.9 µM

Question: And the CC50 (MCF7)?
Answer: > 100 µM

Question: And the GI50 (SF-539)?
Answer: 1.8 µM

Question: And the TGI (SF-539)?
Answer: 3.6 µM

Question: And the CC50 (SF-539)?
Answer: 7.1 µM

Question: And the MIC (Pseudomonas aeruginosa)?
Answer: >60 µg

Question: What about the GI50 [2] of the same compound?
Answer: 1.7 µM

Question: And the TGI [2]?
Answer: 4.2 µM

Question: And the CC50 [2]?
Answer: > 100 µM

Question: What about the GI50 (MDA-MB-231) of the same compound?
Answer: 2.6 µM

Question: And the TGI (MDA-MB-231)?
Answer: 14.1 µM

Question: And the CC50 (MDA-MB-231)?
Answer: 51.7 µM

Question: And the GI50 (HOP-92)?
Answer: 2.2 µM

Question: And the TGI (HOP-92)?
Answer: 4.9 µM

Question: And the CC50 (HOP-92)?
Answer: 14.1 µM

Question: What about the GI50 (K562) of the same compound?
Answer: 3 µM

Question: What about the LC50 (concentration killing 50% of cells) (K562) of the same compound?
Answer: > 100 µM

Question: And the TGI (K562)?
Answer: > 100 µM

Question: And the GI50 (HT-29)?
Answer: 1.3 µM

Question: And the LC50 (HT-29)?
Answer: > 100 µM

Question: And the TGI (HT-29)?
Answer: 7.2 µM

Question: What about the GI50 (NCI/ADR-RES) of the same compound?
Answer: 2.1 µM

Question: What about the TGI (NCI/ADR-RES) of the same compound?
Answer: 4.9 µM

Question: And the CC50 (NCI/ADR-RES)?
Answer: > 100 µM

Question: What about the GI50 (LOX IMVI) of the same compound?
Answer: 1.3 µM

Question: What about the LC50 (LOX IMVI) of the same compound?
Answer: > 100 µM

Question: What about the TGI (LOX IMVI) of the same compound?
Answer: 7.4 µM

Question: What about the GI50 (UO-31) of the same compound?
Answer: 2.2 µM

Question: What about the TGI (UO-31) of the same compound?
Answer: 6.1 µM

Question: And the CC50 (UO-31)?
Answer: 22.2 µM

Question: And the Activity [3]?
Answer: Toxic

Question: And the GI50 (KM12)?
Answer: 1.6 µM

Question: What about the TGI (KM12) of the same compound?
Answer: 3.4 µM

Question: What about the CC50 (KM12) of the same compound?
Answer: 7.3 µM

Question: And the GI50 (A498)?
Answer: 0.9 µM

Question: And the TGI (A498)?
Answer: 2.2 µM

Question: And the CC50 (A498)?
Answer: 5.1 µM

Question: And the GI50 (OVCAR-8)?
Answer: 2.2 µM

Question: And the TGI (OVCAR-8)?
Answer: 17.6 µM

Question: And the CC50 (OVCAR-8)?
Answer: > 100 µM

Question: What about the MIC [4] of the same compound?
Answer: 3.9 µg

Question: What about the GI50 (DU-145) of the same compound?
Answer: 0.7 µM

Question: And the TGI (DU-145)?
Answer: 2 µM

Question: What about the CC50 (DU-145) of the same compound?
Answer: 4.7 µM

Question: Which results are given for COc1cn2c(cc1=O)C(=O)c1ccnc(Cc3ccccc3)c1-2 [PTEROCELLIN B]?
Answer: GI50 (BT-549): 1.5 µM; TGI (BT-549): 2.9 µM; CC50 (BT-549): 5.6 µM; GI50 (786-0): 1.8 µM; LC50 (concentration killing 50% of cells) (786-0): 17.9 µM; TGI (786-0): 5 µM; GI50 (T47D): 1.3 µM; TGI (T47D): 3.2 µM; CC50 (T47D): > 100 µM; GI50 [1]: 5.1 µM; TGI [1]: > 100 µM; CC50 [1]: > 100 µM; GI50 (MCF7): 1 µM; TGI (MCF7): 3.3 µM; CC50 (MCF7): > 100 µM; GI50 (SF-539): 1.1 µM; TGI (SF-539): 2.7 µM; CC50 (SF-539): 6.4 µM; MIC (Pseudomonas aeruginosa): >60 µg; GI50 [2]: 1.5 µM; TGI [2]: 4.9 µM; CC50 [2]: > 100 µM; GI50 (MDA-MB-231): 3.3 µM; TGI (MDA-MB-231): 29.6 µM; CC50 (MDA-MB-231): > 100 µM; GI50 (HOP-92): 1.7 µM; TGI (HOP-92): 3.8 µM; CC50 (HOP-92): 8.8 µM; GI50 (K562): 1.2 µM; LC50 (concentration killing 50% of cells) (K562): 4.9 µM; TGI (K562): 2.4 µM; GI50 (HT-29): 0.5 µM; LC50 (HT-29): 27.3 µM; TGI (HT-29): 3.2 µM; GI50 (NCI/ADR-RES): 1.4 µM; TGI (NCI/ADR-RES): 3.9 µM; CC50 (NCI/ADR-RES): 15.3 µM; GI50 (LOX IMVI): 0.4 µM; LC50 (LOX IMVI): 13.2 µM; TGI (LOX IMVI): 2.4 µM; GI50 (UO-31): 1.3 µM; TGI (UO-31): 2.8 µM; CC50 (UO-31): 5.7 µM; Activity [3]: Toxic; GI50 (KM12): 0.6 µM; TGI (KM12): 1.9 µM; CC50 (KM12): 4.5 µM; GI50 (A498): 1.9 µM; TGI (A498): 4 µM; CC50 (A498): 8.5 µM; GI50 (OVCAR-8): 0.7 µM; TGI (OVCAR-8): 7.6 µM; CC50 (OVCAR-8): 84.8 µM; MIC [4]: 3.9 µg; GI50 (DU-145): 0.2 µM; TGI (DU-145): 0.3 µM; CC50 (DU-145): 0.6 µM
